In ChEMBL document CHEMBL4411317 (Bioorg Med Chem, 2019):

Assays:
[1] = Cytotoxicity against human LO2 cells assessed as cell viability at 20 uM after 48 hrs by MTT assay relative to control; format: cell-based, L02; conditions: read-out: Activity
How it was run: (§1)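 Hepatic LO2 cells grown in DMEM with 10% FBS and antibiotics at 37 °C, 5% CO2; log-phase cells seeded at 1 × 10^4 per well and exposed to compounds for 48 h. MTT (5 mg/mL stock in PBS) added 4 h before end; formazan dissolved in DMSO, absorbance read at 490 nm.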

Dipeptidyl peptidase 8 = Dipeptidyl peptidase 8 (Homo sapiens, UniProt Q6V1X1); experiment: Inhibition of recombinant full-length human N-terminal GST-tagged DPP8 expressed in Sf9 insect cells using Gly-Pro-AMC as substrate measured at 60 secs interval for 20 mins by fluorescence assay
Chain of Dipeptidyl peptidase 8 (Q6V1X1 whole entry): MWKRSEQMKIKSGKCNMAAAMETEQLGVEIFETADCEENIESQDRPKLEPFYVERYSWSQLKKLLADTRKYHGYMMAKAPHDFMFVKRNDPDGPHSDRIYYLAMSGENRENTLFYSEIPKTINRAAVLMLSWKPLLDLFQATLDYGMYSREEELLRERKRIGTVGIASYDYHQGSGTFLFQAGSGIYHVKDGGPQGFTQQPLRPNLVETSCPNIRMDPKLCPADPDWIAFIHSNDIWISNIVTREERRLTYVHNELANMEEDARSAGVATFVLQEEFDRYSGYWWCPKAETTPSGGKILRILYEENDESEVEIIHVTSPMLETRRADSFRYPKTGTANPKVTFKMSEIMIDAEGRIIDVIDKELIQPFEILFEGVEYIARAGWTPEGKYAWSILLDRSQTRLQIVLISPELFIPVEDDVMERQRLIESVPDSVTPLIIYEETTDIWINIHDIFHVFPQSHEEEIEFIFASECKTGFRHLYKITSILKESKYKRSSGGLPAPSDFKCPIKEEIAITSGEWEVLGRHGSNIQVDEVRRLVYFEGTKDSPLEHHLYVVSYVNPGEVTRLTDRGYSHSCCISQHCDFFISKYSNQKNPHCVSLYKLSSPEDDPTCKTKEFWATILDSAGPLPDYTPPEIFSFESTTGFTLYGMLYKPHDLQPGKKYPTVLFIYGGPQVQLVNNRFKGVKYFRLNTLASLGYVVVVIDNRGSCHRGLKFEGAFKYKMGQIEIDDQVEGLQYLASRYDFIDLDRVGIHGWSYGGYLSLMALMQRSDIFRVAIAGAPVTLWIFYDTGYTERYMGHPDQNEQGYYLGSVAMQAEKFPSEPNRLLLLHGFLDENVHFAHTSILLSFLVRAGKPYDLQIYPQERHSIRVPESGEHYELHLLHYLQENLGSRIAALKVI

Dipeptidyl peptidase 9 = Dipeptidyl peptidase 9 (Homo sapiens, UniProt Q86TI2); experiment: Inhibition of recombinant full-length human N-terminal GST-tagged DPP9 expressed in Sf9 insect cells using Gly-Pro-AMC as substrate measured at 60 secs interval for 20 mins by fluorescence assay
Chain of Dipeptidyl peptidase 9 (Q86TI2 whole entry): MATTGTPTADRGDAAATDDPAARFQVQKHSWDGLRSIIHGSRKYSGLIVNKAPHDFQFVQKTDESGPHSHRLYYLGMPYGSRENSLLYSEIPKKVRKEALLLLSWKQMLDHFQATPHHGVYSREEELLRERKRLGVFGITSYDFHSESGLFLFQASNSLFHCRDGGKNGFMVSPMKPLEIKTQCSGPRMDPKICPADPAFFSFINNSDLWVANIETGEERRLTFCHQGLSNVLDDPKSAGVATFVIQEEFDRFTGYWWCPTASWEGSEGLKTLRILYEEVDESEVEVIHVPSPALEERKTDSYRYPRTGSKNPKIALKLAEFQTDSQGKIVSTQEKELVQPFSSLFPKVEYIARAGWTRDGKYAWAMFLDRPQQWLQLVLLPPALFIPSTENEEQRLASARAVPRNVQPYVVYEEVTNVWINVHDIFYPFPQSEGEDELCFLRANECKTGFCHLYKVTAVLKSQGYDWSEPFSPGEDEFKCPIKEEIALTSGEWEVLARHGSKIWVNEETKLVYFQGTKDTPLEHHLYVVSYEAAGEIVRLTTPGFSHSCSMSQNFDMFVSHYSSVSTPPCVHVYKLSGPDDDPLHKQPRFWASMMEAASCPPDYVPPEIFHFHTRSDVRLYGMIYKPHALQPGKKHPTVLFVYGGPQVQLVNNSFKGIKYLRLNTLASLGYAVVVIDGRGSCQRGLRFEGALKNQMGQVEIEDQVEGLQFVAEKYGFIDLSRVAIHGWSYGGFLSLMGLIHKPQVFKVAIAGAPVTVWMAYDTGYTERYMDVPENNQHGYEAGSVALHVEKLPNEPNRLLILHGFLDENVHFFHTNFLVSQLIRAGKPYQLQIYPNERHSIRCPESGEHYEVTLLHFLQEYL

[2] = Cytotoxicity against human LO2 cells assessed as cell viability at 100 uM after 48 hrs by MTT assay relative to control; format: cell-based, L02; conditions: read-out: Activity; how it was run: as §1
[3] = Retention time of the compound in water at 1 uM by LC/MS/MS method; format: physicochemical; conditions: buffer
[4] = Retention time of the compound in rat plasma at 1 uM by LC/MS/MS method; format: ADME, cell-free
Mus musculus = experiment: Hypoglycemic activity in po dosed Kunming mouse assessed as decrease in blood glucose AUC (0 to 120 mins) administered as single dose treated for 30 mins prior to glucose load by OGTT; format: functional, organism-based
How it was run: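 Male Kunming mice (20±2 g) fasted overnight (12 h), randomized (n = 8), given a single oral dose suspended in water vehicle; oral glucose 3 g/kg 30 min later. Blood sampled at -30, 0, 15, 30, 60 and 120 min; glucose AUC0–120 min versus vehicle, mean ± SEM, one-way ANOVA with Dunnett's test.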

[5] = Cytotoxicity against human LO2 cells assessed as cell viability at 50 uM after 48 hrs by MTT assay relative to control; format: cell-based, L02; conditions: read-out: Activity; how it was run: as §1
[6] = Drug metabolism in rat plasma assessed as (R)-2-((4-(3-Aminopiperidin-1-yl)-3-(but-2-yn-1-yl)-2,6-dioxo-3,6-dihydropyrimidin-1(2H)-yl)methyl)-6-fluorobenzoic acid hydrochloride formation at 1 uM after 30 mins by LC/MS/MS method; format: ADME, cell-free; conditions: 0.5 h
How it was run: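 Ester prodrug incubated with rat plasma at 37 °C for 0 and 30 min; ester and formed acid quantified by LC/MS/MS.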

[7] = Retention time of the compound in rat plasma by LC/MS/MS method; format: ADME, cell-free

Row | Structure (SMILES) | IC50 (Dipeptidyl peptidase 8) [µM] | IC50 (Dipeptidyl peptidase 9) [µM] | viability at 48 h, 100 µM [2] [%] | further results
1 | COc1cccc2c1C(=O)c1c(O)c3c(c(O)c1C2=O)C[C@@](O)(C(=O)CO)C[C@@H]3O[C@H]1C[C@H](N)[C@H](O)[C@H](C)O1 [DOXORUBICIN] | – | – | – | viability at 48 h, 20 µM [1]: 11%
2 | CC#CCn1c(N2CCC[C@@H](N)C2)cc(=O)n(Cc2cc(C#N)ccc2C(=O)O)c1=O | > 100 | > 100 | – | –
3 | CC#CCn1c(N2CCC[C@@H](N)C2)cc(=O)n(Cc2ccccc2C(=O)O)c1=O | > 100 | > 100 | – | –
4 | CC#CCn1c(N2CCC[C@@H](N)C2)cc(=O)n(Cc2cc(Br)ccc2C(=O)OC)c1=O | > 100 | > 100 | 14 | –
5 | CC#CCn1c(N2CCC[C@@H](N)C2)cc(=O)n(Cc2cc(OC)ccc2C(=O)O)c1=O | > 100 | > 100 | – | –
6 | CC#CCn1c(N2CCC[C@@H](N)C2)cc(=O)n(Cc2ccc(F)cc2C(=O)O)c1=O | > 100 | > 100 | – | –
7 | CC#CCn1c(N2CCC[C@@H](N)C2)cc(=O)n(Cc2cccc(F)c2C(=O)OC)c1=O | > 100 | > 100 | 70 | Retention_time [3]: 5.41 min; Retention_time [4]: 5.41 min; Activity (Mus musculus): Dose-dependent effect; viability at 48 h, 50 µM [5]: 90%; Drug metabolism [6]: Metabolite_Detected
8 | CC#CCn1c(N2CCC[C@@H](N)C2)cc(=O)n(Cc2cc(Br)ccc2C(=O)O)c1=O | > 100 | > 100 | 70 | viability at 48 h, 50 µM [5]: 90%
9 | CC#CCn1c(N2CCC[C@@H](N)C2)cc(=O)n(Cc2ccc(Cl)cc2C(=O)O)c1=O | > 100 | > 100 | – | –
10 | CC#CCn1c(N2CCC[C@@H](N)C2)cc(=O)n(Cc2ccc(Br)cc2C(=O)O)c1=O | > 100 | > 100 | – | –
11 | CC#CCn1c(N2CCC[C@@H](N)C2)cc(=O)n(Cc2cccc(F)c2C(=O)O)c1=O | – | – | 70 | Retention_time [7]: 2 min; Retention_time [3]: 2.03 min; viability at 48 h, 50 µM [5]: 90%
